Data reported in ChEMBL document CHEMBL1772954, “Antifungal, cytotoxic and SAR studies of a series of N-alkyl, N-aryl and N-alkylphenyl-1,4-pyrrolediones and related compounds” (Bioorg Med Chem, 2011).
≈ marks a conversion by molar mass, not a printed value.

What was measured:
Aspergillus flavus = assay: Antifungal activity against Aspergillus flavus ATCC 9170; type: functional
Summary of the method: (§1)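 Broth microdilution per CLSI M38-A2 in RPMI-1640 with MOPS at pH 7.0. Inoculum 1-5 × 10^3 CFU/mL, with twofold compound dilutions spanning 250-0.24 µg/ml (final DMSO <1%). Plates incubated at 35 °C, moist and dark, and read when the control fungus had grown. MIC is total growth inhibition. MFC comes from subculturing clear wells in duplicate onto SDA.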

[1] = tested on: Trichophyton mentagrophytes; assay: Antifungal activity against Trichophyton mentagrophytes ATCC 9972; type: functional
Summary of the method: (§2)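 Dermatophytes tested by CLSI M38-A2 microdilution in MOPS-buffered RPMI-1640 at pH 7.0. Inoculum 1-5 × 10^3 CFU/mL; compounds 250 to 0.24 µg/ml in twofold steps, final DMSO <1%. Incubated at 28 °C in a moist, dark chamber and read according to control growth. MIC is the lowest concentration with complete inhibition. MFC is the lowest concentration with no growth after duplicate subculture on SDA.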

Cryptococcus neoformans = assay: Antifungal activity against Cryptococcus neoformans ATCC 32264; type: functional
Summary of the method: (§3)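 CLSI M27-A3 broth microdilution in RPMI-1640 buffered to pH 7.0 with MOPS. Inoculum 1-5 × 10^3 CFU/mL. Compound twofold dilutions from 250 to 0.24 µg/ml, final DMSO <1%. Incubated at 35 °C in a moist, dark chamber and read at 48 h. MIC is the lowest concentration giving total growth inhibition. For MFC, 5 µL from clear wells was plated in duplicate on SDA; MFC is the lowest concentration with no growth.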

[2] = Cytotoxicity against human erythrocytes assessed as hemolysis by spectrometric analysis; type: cell-based, Erythrocyte
Summary of the method: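 Human heparinized red blood cells were washed in PBS at pH 7.0 and suspended at 4% in sterile 5% glucose. Compounds from DMSO stocks were diluted in 5% glucose to final concentrations of 250 to 0.24 µg/ml and incubated with the cells at 37 °C. Released hemoglobin was read at 540 nm. HC50 is the concentration giving 50% lysis relative to the drug-free value.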

Aspergillus niger = assay: Antifungal activity against Aspergillus niger ATCC 9029; type: functional; summary of the method: as §1
Candida tropicalis = assay: Antifungal activity against Candida tropicalis C 131 2000; type: functional; summary of the method: as §3
MCF7 = assay: Cytotoxicity against human MCF7 cells assessed as cell growth after 2 days by sulforhodamine B assay; type: functional; conditions: MCF7, 48 h
Summary of the method: (§4)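 NCI cell lines were run by the Monks method: cells were plated with compounds from DMSO stocks and incubated 2 days at 37 °C in 5% CO2, in duplicate. Cells were fixed with cold TCA, stained with 0.4% SRB, and the bound dye was solubilized in 10 mM tris-base and read at 515 nm. The zero-day control was subtracted, and GI50 was taken from the curves.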

NCI-H460 = assay: Cytotoxicity against human H460 cells assessed as cell growth after 2 days by sulforhodamine B assay; type: functional; conditions: NCI-H460, 48 h; summary of the method: as §4
SF-268 = assay: Cytotoxicity against human SF268 cells assessed as cell growth after 2 days by sulforhodamine B assay; type: functional; conditions: SF-268, 48 h; summary of the method: as §4
Candida albicans = assay: Antifungal activity against Candida albicans ATCC 10213; type: functional; summary of the method: as §3
Aspergillus fumigatus = assay: Antifungal activity against Aspergillus fumigatus ATCC 26934; type: functional; summary of the method: as §1
Nannizzia gypsea = assay: Antifungal activity against Microsporum gypseum C 115 2000; type: functional; summary of the method: as §2
Saccharomyces cerevisiae = assay: Antifungal activity against Saccharomyces cerevisiae ATCC 9763; type: functional; summary of the method: as §3
Trichophyton rubrum = assay: Antifungal activity against Trichophyton rubrum C 113 2000; type: functional; summary of the method: as §2

| MIC (Aspergillus flavus) [µg/mL] | MIC [1] [µg/mL] | MIC (Cryptococcus neoformans) [µg/mL] | MIC (Aspergillus niger) [µg/mL] | MIC (Candida tropicalis) [µg/mL] | MIC (Candida albicans) [µg/mL] | MIC (Aspergillus fumigatus) [µg/mL] | MIC (Nannizzia gypsea) [µg/mL] | SMILES | MFC (Aspergillus flavus) [µg/mL] | MFC [1] [µg/mL] | MFC (Cryptococcus neoformans) [µg/mL] | HC50 [2] [µg/mL] | MFC (Aspergillus niger) [µg/mL] | MFC (Candida tropicalis) [µg/mL] | GI50 (MCF7) [µg/mL] | GI50 (NCI-H460) [µg/mL] | GI50 (SF-268) [µg/mL] | MFC (Candida albicans) [µg/mL] | MFC (Aspergillus fumigatus) [µg/mL] | MFC (Nannizzia gypsea) [µg/mL] | other results |
| --- | --- | --- | --- | --- | --- | --- | --- | --- | --- | --- | --- | --- | --- | --- | --- | --- | --- | --- | --- | --- | --- |
| 62.5 (≈ 299 µM) | 3.9 (≈ 18.6 µM) | 7.81 (≈ 37.3 µM) | 15.6 (≈ 74.7 µM) | 15.6 (≈ 74.7 µM) | 15.6 (≈ 74.7 µM) | 31.2 (≈ 149 µM) | 3.9 (≈ 18.6 µM) | O=C1C=CC(=O)N1c1ccc(F)cc1F | 62.5 (≈ 299 µM) | 7.81 (≈ 37.3 µM) | 7.81 (≈ 37.3 µM) | > 250 | 31.2 (≈ 149 µM) | 31.2 (≈ 149 µM) | > 10 | > 10 | > 10 | 31.2 (≈ 149 µM) | 31.2 (≈ 149 µM) | 7.81 (≈ 37.3 µM) | MFC (Saccharomyces cerevisiae): 15.6 µg/mL (≈ 74.7 µM); MIC (Saccharomyces cerevisiae): 7.81 µg/mL (≈ 37.3 µM); MFC (Trichophyton rubrum): 7.81 µg/mL (≈ 37.3 µM); MIC (Trichophyton rubrum): 3.9 µg/mL (≈ 18.6 µM) |
| 62.5 (≈ 273 µM) | 1.95 (≈ 8.5 µM) | 3.9 (≈ 17 µM) | 62.5 (≈ 273 µM) | 3.9 (≈ 17 µM) | 3.9 (≈ 17 µM) | 15.6 (≈ 68.2 µM) | 1.95 (≈ 8.5 µM) | CC(C)(C)c1ccccc1N1C(=O)C=CC1=O | 62.5 (≈ 273 µM) | 3.9 (≈ 17 µM) | 7.81 (≈ 34.1 µM) | > 250 | 125 (≈ 545 µM) | 3.9 (≈ 17 µM) | > 10 | > 10 | > 10 | 3.9 (≈ 17 µM) | 31.2 (≈ 136 µM) | 3.9 (≈ 17 µM) | MFC (Saccharomyces cerevisiae): 7.81 µg/mL (≈ 34.1 µM); MIC (Saccharomyces cerevisiae): 3.9 µg/mL (≈ 17 µM); MFC (Trichophyton rubrum): 3.9 µg/mL (≈ 17 µM); MIC (Trichophyton rubrum): 1.95 µg/mL (≈ 8.5 µM) |
| 15.6 (≈ 112 µM) | 7.81 (≈ 56.1 µM) | 7.81 (≈ 56.1 µM) | 15.6 (≈ 112 µM) | 62.5 (≈ 449 µM) | 62.5 (≈ 449 µM) | 15.6 (≈ 112 µM) | 3.9 (≈ 28 µM) | CCCN1C(=O)C=CC1=O | 15.6 (≈ 112 µM) | 7.81 (≈ 56.1 µM) | 15.6 (≈ 112 µM) | > 250 | 15.6 (≈ 112 µM) | 125 (≈ 898 µM) | > 10 | > 10 | > 10 | 125 (≈ 898 µM) | 31.2 (≈ 225 µM) | 7.81 (≈ 56.1 µM) | MFC (Saccharomyces cerevisiae): 31.2 µg/mL (≈ 225 µM); MIC (Saccharomyces cerevisiae): 15.6 µg/mL (≈ 112 µM); MFC (Trichophyton rubrum): 7.81 µg/mL (≈ 56.1 µM); MIC (Trichophyton rubrum): 3.9 µg/mL (≈ 28 µM) |
| 1.95 (≈ 12.7 µM) | 1.95 (≈ 12.7 µM) | 3.9 (≈ 25.5 µM) | 3.9 (≈ 25.5 µM) | 3.9 (≈ 25.5 µM) | 3.9 (≈ 25.5 µM) | 1.95 (≈ 12.7 µM) | 3.9 (≈ 25.5 µM) | CCCCN1C(=O)C=CC1=O | 7.81 (≈ 51 µM) | 3.9 (≈ 25.5 µM) | 7.81 (≈ 51 µM) | > 250 | 3.9 (≈ 25.5 µM) | 3.9 (≈ 25.5 µM) | > 10 | > 10 | > 10 | 15.6 (≈ 102 µM) | 1.95 (≈ 12.7 µM) | 3.9 (≈ 25.5 µM) | MFC (Saccharomyces cerevisiae): 1.95 µg/mL (≈ 12.7 µM); MIC (Saccharomyces cerevisiae): 1.95 µg/mL (≈ 12.7 µM); MFC (Trichophyton rubrum): 1.95 µg/mL (≈ 12.7 µM); MIC (Trichophyton rubrum): 1.95 µg/mL (≈ 12.7 µM) |
| 15.6 (≈ 141 µM) | 7.81 (≈ 70.3 µM) | 15.6 (≈ 141 µM) | 7.81 (≈ 70.3 µM) | 31.2 (≈ 281 µM) | 62.5 (≈ 563 µM) | 15.6 (≈ 141 µM) | 7.81 (≈ 70.3 µM) | CN1C(=O)C=CC1=O | 31.2 (≈ 281 µM) | 15.6 (≈ 141 µM) | 62.5 (≈ 563 µM) | > 250 | 15.6 (≈ 141 µM) | 62.5 (≈ 563 µM) | > 10 | > 10 | > 10 | 125 (≈ 1130 µM) | 62.5 (≈ 563 µM) | 7.81 (≈ 70.3 µM) | MFC (Saccharomyces cerevisiae): 15.6 µg/mL (≈ 141 µM); MIC (Saccharomyces cerevisiae): 7.81 µg/mL (≈ 70.3 µM); MFC (Trichophyton rubrum): 15.6 µg/mL (≈ 141 µM); MIC (Trichophyton rubrum): 3.9 µg/mL (≈ 35.1 µM) |
